Measurements: ChEMBL document CHEMBL4196015, “Synthesis of coumarin-theophylline hybrids as a new class of anti-tubercular and anti-microbial agents” (2018)
≈ marks a conversion by molar mass, not a printed value.

Legend:
[1] = tested on: Mycobacterium tuberculosis; assay: Antitubercular activity against Mycobacterium tuberculosis H37Rv ATCC 27294 after 5 days by microplate alamar blue assay; assay type: functional; details: H37Rv ATCC 27294, 120 h
How it was run: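 Retest of compounds above 90% inhibition in the primary screen. Two-fold serial dilution on plate in Middlebrook 7H9 broth, in triplicate. Isoniazid as positive control. Plates sealed, 37 °C for 5 days. Then 1:1 Alamar Blue/10% Tween 80 added, 24 h more. Blue = inhibition, pink = growth. MIC taken as lowest inhibiting concentration.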

Candida albicans = assay: Antifungal activity against Candida albicans after 24 hrs by broth microdilution method; assay type: functional
How it was run: (§1)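 Broth microdilution, 96-well. Inoculum from 24 h broth cultures adjusted to 0.5 McFarland. Compounds dissolved in DMSO at 1 mg/mL (stock), two-fold serial dilutions in tryptone broth (1000 to 3.9 μg/mL). Positive controls: tetracyclin for bacteria, nystatin for fungi. Incubated 37 °C, 24 h. Then 0.01% aqueous resazurin added for viability. MIC = lowest concentration inhibiting growth.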

Staphylococcus aureus = assay: Antibacterial activity against Staphylococcus aureus after 24 hrs by broth microdilution method; assay type: functional; how it was run: as §1
Escherichia coli = assay: Antibacterial activity against Escherichia coli after 24 hrs by broth microdilution method; assay type: functional; how it was run: as §1
[2] = tested on: Mycobacterium tuberculosis; assay: Antitubercular activity against Mycobacterium tuberculosis H37Rv ATCC 27294 at 7.8 ug/ml after 5 days by microplate alamar blue assay; assay type: functional
How it was run: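 Single-concentration primary screen at 7.8 µg/mL against M. tuberculosis H37Rv (ATCC-27294) by MABA, read as percent inhibition. Run in Middlebrook 7H9 broth, with BACTEC 12B medium also cited, at 37 °C for 5 days. Then 1:1 Alamar Blue/10% Tween 80 added and incubated 24 h. Colour read: blue = inhibition, pink = growth.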

Salmonella typhi = assay: Antibacterial activity against Salmonella typhi after 24 hrs by broth microdilution method; assay type: functional, Salmonella enterica subsp. enterica serovar Typhi; details: Salmonella enterica; how it was run: as §1

| SMILES | MIC [1] [µg/mL] | MIC (Candida albicans) [µg/mL] | MIC (Staphylococcus aureus) [µg/mL] | MIC (Escherichia coli) [µg/mL] | Activity [2] [%] | MIC (Salmonella typhi) [µg/mL] |
| --- | --- | --- | --- | --- | --- | --- |
| Cn1c(=O)c2ncn(Cc3cc(=O)oc4ccc(C(C)(C)C)cc34)c2n(C)c1=O | 0.48 (≈ 1.22 µM) | 62.5 (≈ 158 µM) | 7.8 (≈ 19.8 µM) | 3.9 (≈ 9.89 µM) | 96 | 7.8 (≈ 19.8 µM) |
| Cn1c(=O)c2ncn(Cc3cc(=O)oc4c3ccc3ccccc34)c2n(C)c1=O | – | 62.5 (≈ 161 µM) | 15.6 (≈ 40.2 µM) | 15.6 (≈ 40.2 µM) | 16 | 62.5 (≈ 161 µM) |
| Cc1cc(C)c2c(Cn3cnc4c(=O)n(C)c(=O)n(C)c43)cc(=O)oc2c1 | 0.97 (≈ 2.65 µM) | 250 (≈ 682 µM) | 15.6 (≈ 42.6 µM) | 125 (≈ 341 µM) | 94 | 250 (≈ 682 µM) |
| Cc1ccc2c(Cn3cnc4c(=O)n(C)c(=O)n(C)c43)cc(=O)oc2c1 | 1.95 (≈ 5.53 µM) | 31.3 (≈ 88.8 µM) | 62.5 (≈ 177 µM) | 31.3 (≈ 88.8 µM) | 92 | 125 (≈ 355 µM) |
| Cn1c(=O)c2ncn(Cc3cc(=O)oc4ccc5ccccc5c34)c2n(C)c1=O | 1.95 (≈ 5.02 µM) | 62.5 (≈ 161 µM) | 7.8 (≈ 20.1 µM) | 7.8 (≈ 20.1 µM) | 92 | 15.6 (≈ 40.2 µM) |
| Cn1c(=O)c2ncn(Cc3cc(=O)oc4ccc(Cl)cc34)c2n(C)c1=O | 3.9 (≈ 10.5 µM) | 125 (≈ 335 µM) | 31.3 (≈ 84 µM) | 31.3 (≈ 84 µM) | 92 | 62.5 (≈ 168 µM) |
| Cc1ccc2oc(=O)cc(Cn3cnc4c(=O)n(C)c(=O)n(C)c43)c2c1 | 0.12 (≈ 0.341 µM) | 31.3 (≈ 88.8 µM) | 3.9 (≈ 11.1 µM) | 3.9 (≈ 11.1 µM) | 96 | 7.8 (≈ 22.1 µM) |
| Cn1c(=O)c2ncn(Cc3cc(=O)oc4cc(O)ccc34)c2n(C)c1=O | – | 62.5 (≈ 176 µM) | 15.6 (≈ 44 µM) | 125 (≈ 353 µM) | 15 | 31.5 (≈ 88.9 µM) |
| Cn1c(=O)c2ncn(Cc3cc(=O)oc4ccc(Br)cc34)c2n(C)c1=O | 3.9 (≈ 9.35 µM) | 125 (≈ 300 µM) | 15.6 (≈ 37.4 µM) | 31.3 (≈ 75 µM) | 92 | 31.3 (≈ 75 µM) |
| COc1ccc2oc(=O)cc(Cn3cnc4c(=O)n(C)c(=O)n(C)c43)c2c1 | – | 31.3 (≈ 85 µM) | 7.8 (≈ 21.2 µM) | 7.8 (≈ 21.2 µM) | 56 | 7.8 (≈ 21.2 µM) |
| C[C@@H]1[C@H](O)[C@@H](C)/C=C/C=C/C=C/C=C/C=C/C=C/C=C/[C@H](O[C@@H]2O[C@H](C)[C@@H](O)[C@H](N)[C@@H]2O)C[C@@H]2O[C@](O)(C[C@@H](O)C[C@@H](O)[C@H](O)CC[C@@H](O)C[C@@H](O)CC(=O)O[C@H]1C)C[C@H](O)[C@H]2C(=O)O [AMPHOTERICIN B] | – | 0.97 (≈ 1.05 µM) | – | – | – | – |
| NNC(=O)c1ccncc1 [ISONIAZID] | 0.06 (≈ 0.438 µM) | – | – | – | 100 | – |
| CN(C)[C@@H]1C(O)=C(C(N)=O)C(=O)[C@@]2(O)C(O)=C3C(=O)c4c(O)cccc4[C@@](C)(O)[C@H]3C[C@@H]12 [TETRACYCLINE] | – | – | 3.9 (≈ 8.78 µM) | 3.9 (≈ 8.78 µM) | – | 3.9 (≈ 8.78 µM) |
